As usually defined, the EC50 is the concentration at which the effect is half-maximal. As usually defined, the Emax is the maximal effect, on the per cent scale that the assay sets. What is called pEC50 is the negative decadic logarithm of the EC50, by convention in mol/L. The low end stands for a large EC50, the high end for a small EC50. One may read the fraction unbound as the share of the substance not bound to proteins or other matrix. Low values mean extensive binding, high ones weak binding.

The results in this text go back to ChEMBL document CHEMBL3392981, “Synthesis and pharmacological evaluation of dual acting ligands targeting the adenosine A2A and dopamine D2 receptors for the potential treatment of Parkinson's disease” (J Med Chem, 2015).

Series [1] deals with T1, D(2) dopamine receptor (Homo sapiens, UniProt P14416). The series can be described thus: Agonist activity at human dopamine D2L receptor expressed in CHO cell membranes incubated for 1 hr by [35S]GTPgammaS binding assay. In kind it is functional. Conditions: for pEC50: cho. (Binding of GTPγS marks nucleotide exchange on a G protein.)
T1 sequence (P14416 whole entry): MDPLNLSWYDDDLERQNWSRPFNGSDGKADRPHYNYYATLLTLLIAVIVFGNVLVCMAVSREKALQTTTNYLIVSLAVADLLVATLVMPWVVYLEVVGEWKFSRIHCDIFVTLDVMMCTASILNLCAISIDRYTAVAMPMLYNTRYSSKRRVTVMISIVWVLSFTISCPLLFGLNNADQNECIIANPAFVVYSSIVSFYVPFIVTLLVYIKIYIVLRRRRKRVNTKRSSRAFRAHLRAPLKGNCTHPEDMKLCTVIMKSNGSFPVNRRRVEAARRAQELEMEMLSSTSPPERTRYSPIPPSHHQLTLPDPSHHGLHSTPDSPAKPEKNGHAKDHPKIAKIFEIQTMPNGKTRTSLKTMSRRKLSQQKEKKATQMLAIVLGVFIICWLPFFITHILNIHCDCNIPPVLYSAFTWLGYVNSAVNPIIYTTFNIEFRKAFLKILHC
Series [2] has as its target T1, D(2) dopamine receptor. The series can be described thus: Agonist activity at human dopamine D2L receptor expressed in CHO cell membranes incubated for 1 hr by [35S]GTPgammaS binding assay relative to 100 uM quinelorane. In kind it is functional.
The next series addresses Adenosine receptor A2a (Homo sapiens, UniProt P29274). Kind of series: Inhibition of human adenosine A2A receptor expressed in FlpIn-CHO cells assessed as inhibition of NECA-induced cAMP accumulation incubated for 30 mins by fluorescence assay. In kind it is functional, cell-based. A general note: Cyclic AMP is a second messenger, typically raised through Gs and lowered through Gi signalling.

Series [3] is described as follows: Fraction unbound in Wistar Han rat brain at 5 uM incubated for 4 hrs by dialysis and LC-MS/MS method. It is filed as ADME, tissue-based. The method, boiled down:
(§1)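 Blood and brain tissue were taken from Wistar Han rat and tested in vitro. Percent fraction unbound was determined in each matrix (undiluted Fu). The brain:blood partition ratio (Kbb) was derived as an in vitro predictor of CNS penetration. Runs were in triplicate, and values are reported as mean ± SD.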

A short description of series [4]: Fraction unbound in Wistar Han rat blood at 5 uM incubated for 4 hrs by dialysis and LC-MS/MS method. In kind it is ADME, tissue-based. In short, it runs like this:
as §1

Series [5] is described as follows: Blood-brain partition ratio in Wistar Han rat at 5 uM incubated for 4 hrs by dialysis and LC-MS/MS method. Conditions: in vitro. In kind it is ADME, tissue-based. In short, it runs like this: as §1

Chain of Adenosine receptor A2a (P29274 whole entry): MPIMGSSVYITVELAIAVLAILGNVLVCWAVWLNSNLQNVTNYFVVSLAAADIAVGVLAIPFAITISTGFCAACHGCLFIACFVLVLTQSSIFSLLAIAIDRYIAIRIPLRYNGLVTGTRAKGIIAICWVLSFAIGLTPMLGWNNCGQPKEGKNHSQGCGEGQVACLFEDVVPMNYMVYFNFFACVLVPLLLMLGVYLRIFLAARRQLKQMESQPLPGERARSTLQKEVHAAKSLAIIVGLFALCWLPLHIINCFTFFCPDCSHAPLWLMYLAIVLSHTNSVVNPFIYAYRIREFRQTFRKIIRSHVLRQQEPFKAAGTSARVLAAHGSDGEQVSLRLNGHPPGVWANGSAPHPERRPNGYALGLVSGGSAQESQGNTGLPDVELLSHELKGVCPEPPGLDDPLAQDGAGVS

On to `CCCN(CCCNC(=O)COc1ccc(CCNc2nc(N)n3nc(-c4ccco4)nc3n2)cc1)CCc1cccc2c1CC(=O)N2`, for which the EC50 at D(2) dopamine receptor [1] came to 0.148 µM. The compound further yielded a maximal response (Emax) at D(2) dopamine receptor [2] of 88%. In addition, the IC50 at Adenosine receptor A2a (read-out: IC50) is 0.063 µM; on Adenosine receptor A2a (read-out: pIC50 (converted)), 0.0631 µM.

As to `CCCN(CCCNC(=O)CCCNC(=O)CCCOc1ccc(CCNc2nc(N)n3nc(-c4ccco4)nc3n2)cc1)CCc1cccc2c1CC(=O)N2`, a half-maximal effect at D(2) dopamine receptor [1] (EC50) was put at 0.785 µM. For the same compound, at D(2) dopamine receptor [2], the maximal effect (Emax) stood at 68%. Further, the IC50 on Adenosine receptor A2a (read-out: IC50) and on Adenosine receptor A2a (read-out: pIC50 (converted)) was 0.11 µM each time.

As for `O=C(O)C(F)(F)F.O=C1Cc2c(CCN3CCCNCC3)cccc2N1`, on D(2) dopamine receptor [1], the EC50 was > 100 µM and the pEC50 was < 4.

For the compound `CCCN(CCCNC(=O)CCCOc1ccc(CCNc2nc(N)n3nc(-c4ccco4)nc3n2)cc1)CCc1cccc2c1CC(=O)N2`, on D(2) dopamine receptor [1], the midpoint of the response, the EC50, lay at 0.204 µM. The Emax on D(2) dopamine receptor [2] is 95%. Also, the results for the IC50 on Adenosine receptor A2a (read-out: IC50) and on Adenosine receptor A2a (read-out: pIC50 (converted)) were 0.018 µM and 0.0182 µM, respectively.

For the compound `CC(C)(C)OC(=O)N1CCCN(CCc2cccc3c2CC(=O)N3)CC1`, on D(2) dopamine receptor [1], the EC50 was > 100 µM and the pEC50 is < 4.

As to `CN(CCCNc1nc(N)n2nc(-c3ccco3)nc2n1)CCc1cccc2c1CC(=O)N2`, at D(2) dopamine receptor [1], a half-maximal response (EC50) required 0.389 µM. The compound also returned an Emax at D(2) dopamine receptor [2] of 77%. Besides, the IC50 at Adenosine receptor A2a (read-out: IC50) and at Adenosine receptor A2a (read-out: pIC50 (converted)) was 1.12 µM throughout.

`COC(=O)CCCCCCCCCCCNC(=O)CCCOc1ccc(CCNc2nc(N)n3nc(-c4ccco4)nc3n2)cc1`: at D(2) dopamine receptor [1], the EC50 is > 100 µM and the pEC50 is < 4. At Adenosine receptor A2a (read-out: IC50), the IC50 was found to be 0.437 µM. Further, the IC50 at Adenosine receptor A2a (read-out: pIC50 (converted)) is 0.437 µM.

`CCCN(CCCNC(=O)CCCC(=O)Oc1ccc(CCNc2nc(N)n3nc(-c4ccco4)nc3n2)cc1)CCc1cccc2c1CC(=O)N2`: the EC50 on D(2) dopamine receptor [1] came to 0.484 µM. Further, the Emax at D(2) dopamine receptor [2] is 79%. For the same compound, the IC50 on Adenosine receptor A2a (read-out: IC50) was 0.035 µM; at Adenosine receptor A2a (read-out: pIC50 (converted)) it was 0.0355 µM.

`Nc1nc(NCCc2ccc(O)cc2)nc2nc(-c3ccco3)nn12` [ZM-241385] gave a fraction unbound at 4 h, 5 µM in series [3] of 0.0849. Further, in series [4], the fraction unbound at 4 h, 5 µM was 0.0647. The Kbb in series [5] is 0.76. For the same compound, at D(2) dopamine receptor [1], the EC50 is > 100 µM and the pEC50 is recorded as < 4.

For `CCCN(CCCNc1nc(Oc2ccc(CCNc3nc(N)n4nc(-c5ccco5)nc4n3)cc2)nc(N2CCOCC2)n1)CCc1cccc2c1CC(=O)N2.O=CO`, the fraction unbound at 4 h, 5 µM in series [3] was 0.0061; in series [4] it was 0.0222. Moreover, the Kbb in series [5] is on record as 3.64. The response on D(2) dopamine receptor [1] was half-maximal at 0.311 µM (EC50). This compound showed a maximum response (Emax) on D(2) dopamine receptor [2] of 65%. Moreover, the IC50 at Adenosine receptor A2a (read-out: IC50) and at Adenosine receptor A2a (read-out: pIC50 (converted)) was 0.12 µM in each case.

With `CCCN(CCCNc1nc(N)n2nc(-c3ccco3)nc2n1)CCc1cccc2c1CC(=O)N2`, the fraction unbound at 4 h, 5 µM amounted to 0.153 in series [3] and 0.198 in series [4]. Further, in series [5], the Kbb was 1.29. Also, the EC50 on D(2) dopamine receptor [1] stood at 0.088 µM. The same compound showed an Emax on D(2) dopamine receptor [2] of 89%. In addition, the IC50 at Adenosine receptor A2a (read-out: IC50) and at Adenosine receptor A2a (read-out: pIC50 (converted)) was 0.912 µM throughout.

Regarding `NC1CCN(CCc2cccc3c2CC(=O)N3)CC1`, on D(2) dopamine receptor [1], the EC50 is > 100 µM and the pEC50 is listed as < 4.

Consider `Nc1nc(NC2CCN(CCc3cccc4c3CC(=O)N4)CC2)nc2nc(-c3ccco3)nn12`, for which, on D(2) dopamine receptor [1], the 50% effective concentration (EC50) was > 100 µM and the pEC50 is recorded as < 4. Also, the IC50 at Adenosine receptor A2a (read-out: IC50) is 1.51 µM. The IC50 on Adenosine receptor A2a (read-out: pIC50 (converted)) is 1.51 µM.

As to `Nc1nc(NCCc2ccc(Oc3nc(Cl)nc(N4CCOCC4)n3)cc2)nc2nc(-c3ccco3)nn12`, the EC50 at D(2) dopamine receptor [1] was > 100 µM. In addition, the pEC50 at D(2) dopamine receptor [1] is recorded as < 4. Besides, the IC50 on Adenosine receptor A2a (read-out: IC50) and at Adenosine receptor A2a (read-out: pIC50 (converted)) was 0.135 µM in each case.

For `CCCN(CCc1cccc2c1CC(=O)N2)c1nc(N)n2nc(-c3ccco3)nc2n1`, at D(2) dopamine receptor [1], the EC50 was > 100 µM and the pEC50 was < 4. Also, the IC50 on Adenosine receptor A2a (read-out: IC50) worked out at 0.032 µM. Moreover, the IC50 at Adenosine receptor A2a (read-out: pIC50 (converted)) is 0.0324 µM.

For the compound `CCCN(CCCNC(=O)CCCCCCCCCCCNC(=O)OC(C)(C)C)CCc1cccc2c1CC(=O)N2`, on D(2) dopamine receptor [1], the EC50 is 0.114 µM. On D(2) dopamine receptor [2], this compound gave an Emax of 66%. Further, at Adenosine receptor A2a (read-out: IC50), the IC50 was > 100 µM.

As to `CCCN1CCC[C@@H]2Cc3nc(N)ncc3C[C@H]21` [QUINELORANE], the pEC50 on D(2) dopamine receptor [1] is on record as 7.35.

Regarding `CCCN(CCCNC(=O)CCCCCCCNC(=O)CCCOc1ccc(CCNc2nc(N)n3nc(-c4ccco4)nc3n2)cc1)CCc1cccc2c1CC(=O)N2`, on D(2) dopamine receptor [1], the EC50 was determined as 0.501 µM. This compound gave an Emax on D(2) dopamine receptor [2] of 77%. Moreover, the IC50 on Adenosine receptor A2a (read-out: IC50) is 0.041 µM; at Adenosine receptor A2a (read-out: pIC50 (converted)) it was 0.0407 µM.

Take `O=C1Cc2c(CCN3CCNCC3)cccc2N1`: at D(2) dopamine receptor [1], the EC50 is > 100 µM and the pEC50 was < 4.

Take `Nc1nc(N2CCN(CCc3cccc4c3CC(=O)N4)CC2)nc2nc(-c3ccco3)nn12`: the results for the fraction unbound at 4 h, 5 µM in series [3] and in series [4] were 0.0563 and 0.0605, respectively. Moreover, the Kbb in series [5] was 1.07. On D(2) dopamine receptor [1], the 50% effective concentration (EC50) is > 100 µM. Further, the pEC50 at D(2) dopamine receptor [1] was < 4. In addition, the IC50 on Adenosine receptor A2a (read-out: IC50) was 0.059 µM; at Adenosine receptor A2a (read-out: pIC50 (converted)) it was 0.0589 µM.

At D(2) dopamine receptor [1], `CCCN(CCCNC(=O)CCCCCCCCCCCNC(=O)CCCOc1ccc(CCNc2nc(N)n3nc(-c4ccco4)nc3n2)cc1)CCc1cccc2c1CC(=O)N2` returned an EC50 of 1.4 µM. This compound also had an Emax on D(2) dopamine receptor [2] of 38%. Besides, the IC50 at Adenosine receptor A2a (read-out: IC50) and on Adenosine receptor A2a (read-out: pIC50 (converted)) was 1.07 µM each time.

On D(2) dopamine receptor [1], `CCCN(CCCCCCNc1nc(N)n2nc(-c3ccco3)nc2n1)CCc1cccc2c1CC(=O)N2` yielded an EC50 of 0.038 µM. Also, the Emax at D(2) dopamine receptor [2] was found to be 77%. The IC50 on Adenosine receptor A2a (read-out: IC50) and at Adenosine receptor A2a (read-out: pIC50 (converted)) was 1.78 µM in each case.

Regarding `CC(C)(C)OC(=O)NC1CCN(CCc2cccc3c2CC(=O)N3)CC1`, on D(2) dopamine receptor [1], the EC50 was > 100 µM and the pEC50 is recorded as < 4.

As to `CC(C)(C)OC(=O)N1CCN(CCc2cccc3c2CC(=O)N3)CC1`, at D(2) dopamine receptor [1], the EC50 is > 100 µM and the pEC50 is recorded as < 4.

As to `CC(C)(C)OC(=O)N1CCC(Nc2nc(N)n3nc(-c4ccco4)nc3n2)CC1`, the IC50 at Adenosine receptor A2a (read-out: IC50) and at Adenosine receptor A2a (read-out: pIC50 (converted)) was 1.74 µM each time.

As to `Nc1nc(N2CCCN(CCc3cccc4c3CC(=O)N4)CC2)nc2nc(-c3ccco3)nn12.O=C(O)C(F)(F)F`, the EC50 at D(2) dopamine receptor [1] is > 100 µM. Further, on D(2) dopamine receptor [1], the pEC50 is < 4. Also, the IC50 at Adenosine receptor A2a (read-out: IC50) and on Adenosine receptor A2a (read-out: pIC50 (converted)) was 1.48 µM each time.
